Test results reported in ChEMBL document CHEMBL1649387, “Synthesis and evaluation of quinonoid compounds against tumor cell lines” (Eur J Med Chem, 2011).
Active and inactive are the calls of the source. The calls are words filed in the database; no cut-off is given here.

Columns and labels:
HCT-8 [1] = test: Genotoxicity in human HCT8 cells assessed as DNA strand breaks at 5 uM after 24 hrs by comet assay in presence of […]; format: functional, cell-based
Method in brief: (§1)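 Cells treated 24 h, with or without 24 h pretreatment with 5 mM NAC. Cells embedded in 0.75% low-melt agarose and lysed (pH 10.0, 4 °C, ≥1 h). DNA unwound 20 min in 300 mM NaOH/1 mM EDTA (pH >13), then electrophoresed 20 min at 0.86 V/cm and stained with ethidium bromide. 100 cells scored visually into classes 0–4 to give damage index.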

MDA-MB-435 [2] = test: Induction of lipid peroxidation in human MDA-MB-435 cells assessed as increase in TBARS formation at 5 uM after 24 hrs; format: functional, cell-based
Method in brief: (§2)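 Cells treated 24 h, with or without 24 h pretreatment with 5 mM NAC. Cells lysed with Tris-HCl (15 mM, 1 h) and heated with TCA/HCl/thiobarbituric acid for 15 min at 100 °C, then centrifuged. TBARS read at 532 nm against hydrolyzed 1,1,3,3-tetramethoxypropane standard and normalized to protein.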

HCT-8 [3] = test: Cytotoxicity against human HCT8 cells after 72 hrs by MTT assay; format: functional, cell-based; conditions: HCT-8, 72 h
PBMC = test: Cytotoxicity against human PBMC cells after 72 hrs by Alamar Blue assay; format: cell-based
MDA-MB-435 [4] = test: Cytotoxicity against human MDA-MB-435 cells after 72 hrs by MTT assay; format: functional, cell-based; conditions: MDA-MB-435, 72 h
SF-295 [5] = test: Genotoxicity in human SF295 cells assessed as DNA strand breaks at 5 uM after 24 hrs by comet assay in presence of […]; format: functional, cell-based; method in brief: as §1
MDA-MB-435 [6] = test: Induction of apoptosis in human MDA-MB-435 cells assessed as cell viability at 5 uM after 24 hrs by trypan blue exclusion assay in presence of […]; format: functional, cell-based
Method in brief: (§3)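 Cells incubated 24 h, with or without 24 h pretreatment with 5 mM NAC. Viability determined by trypan blue dye exclusion.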

HL-60 [7] = test: Induction of lipid peroxidation in human HL60 cells assessed as increase in TBARS formation at 5 uM after 24 hrs; format: functional, cell-based; method in brief: as §2
MDA-MB-435 [8] = test: Genotoxicity in human MDA-MB-435 cells assessed as DNA strand breaks at 5 uM after 24 hrs by comet assay; format: functional, cell-based; method in brief: as §1
SF-295 [9] = test: Induction of apoptosis in human SF295 cells assessed as cell viability at 5 uM after 24 hrs by trypan blue exclusion assay in presence of […]; format: functional, cell-based; method in brief: as §3
SF-295 [10] = test: Induction of lipid peroxidation in human SF295 cells assessed as increase in TBARS formation at 5 uM after 24 hrs; format: functional, cell-based; method in brief: as §2
HCT-8 [11] = test: Induction of apoptosis in human HCT8 cells assessed as cell viability at 5 uM after 24 hrs by trypan blue exclusion assay; format: functional, cell-based; method in brief: as §3
MDA-MB-435 [12] = test: Genotoxicity in human MDA-MB-435 cells assessed as DNA strand breaks at 5 uM after 24 hrs by comet assay in presence of […]; format: functional, cell-based; method in brief: as §1
HL-60 [13] = test: Induction of lipid peroxidation in human HL60 cells assessed as increase in TBARS formation at 5 uM after 24 hrs in presence of […]; format: functional, cell-based; method in brief: as §2
SF-295 [14] = test: Induction of apoptosis in human SF295 cells assessed as cell viability at 5 uM after 24 hrs by trypan blue exclusion assay; format: functional, cell-based; method in brief: as §3
HL-60 [15] = test: Genotoxicity in human HL60 cells assessed as DNA strand breaks at 5 uM after 24 hrs by comet assay; format: functional, cell-based; method in brief: as §1
SF-295 [16] = test: Induction of lipid peroxidation in human SF295 cells assessed as increase in TBARS formation at 5 uM after 24 hrs in presence of […]; format: functional, cell-based; method in brief: as §2
HCT-8 [17] = test: Induction of apoptosis in human HCT8 cells assessed as cell viability at 5 uM after 24 hrs by trypan blue exclusion assay in presence of […]; format: functional, cell-based; method in brief: as §3
HCT-8 [18] = test: Induction of lipid peroxidation in human HCT8 cells assessed as increase in TBARS formation at 5 uM after 24 hrs; format: functional, cell-based; method in brief: as §2
HL-60 [19] = test: Genotoxicity in human HL60 cells assessed as DNA strand breaks at 5 uM after 24 hrs by comet assay in presence of […]; format: functional, cell-based; method in brief: as §1
HCT-8 [20] = test: Induction of lipid peroxidation in human HCT8 cells assessed as increase in TBARS formation at 5 uM after 24 hrs in presence of […]; format: functional, cell-based; method in brief: as §2
SF-295 [21] = test: Genotoxicity in human SF295 cells assessed as DNA strand breaks at 5 uM after 24 hrs by comet assay; format: functional, cell-based; method in brief: as §1
MDA-MB-435 [22] = test: Induction of lipid peroxidation in human MDA-MB-435 cells assessed as increase in TBARS formation at 5 uM after 24 hrs in presence of […]; format: functional, cell-based; method in brief: as §2
HL-60 [23] = test: Induction of apoptosis in human HL60 cells assessed as cell viability at 5 uM after 24 hrs by trypan blue exclusion assay; format: functional, cell-based; method in brief: as §3
HCT-8 [24] = test: Genotoxicity in human HCT8 cells assessed as DNA strand breaks at 5 uM after 24 hrs by comet assay; format: functional, cell-based; method in brief: as §1
SF-295 [25] = test: Cytotoxicity against human SF295 cells after 72 hrs by MTT assay; format: functional, cell-based; conditions: SF-295, 72 h
MDA-MB-435 [26] = test: Induction of apoptosis in human MDA-MB-435 cells assessed as cell viability at 5 uM after 24 hrs by trypan blue exclusion assay; format: functional, cell-based; method in brief: as §3
HL-60 [27] = test: Induction of apoptosis in human HL60 cells assessed as cell viability at 5 uM after 24 hrs by trypan blue exclusion assay in presence of […]; format: functional, cell-based; method in brief: as §3
HL-60 [28] = test: Cytotoxicity against human HL60 cells after 72 hrs by MTT assay; format: functional, cell-based; conditions: HL-60, 72 h
HL-60 [29] = test: DNA damage index, DNA damage in human HL60 cells to DNA damage in human HL60 cells with FPG/ENDO3 DNA repair enzymes; format: functional
Method in brief: (§4)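 Cells treated 12 h, then alkaline comet slides washed in enzyme buffer (40 mM HEPES, 100 mM KCl, 0.5 mM Na2EDTA, 0.2 mg/mL BSA, pH 8.0). Slides then incubated with FPG (30 min, 37 °C) or ENDOIII (45 min, 37 °C). Enzyme-sensitive sites = total breaks minus buffer-only breaks. 100 cells scored per group. NAC pretreatment 5 mM. Mean ± S.E.M. of three experiments.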

SF-295 [30] = test: DNA damage index, DNA damage in human SF295 cells to DNA damage in human HL60 cells with FPG/ENDO3 DNA repair enzymes in presence of […]; format: functional; method in brief: as §4
MDA-MB-435 [31] = test: DNA damage index, DNA damage in human MDA-MB-435 cells to DNA damage in human HL60 cells with FPG/ENDO3 DNA repair enzymes; format: functional; method in brief: as §4
MDA-MB-435 [32] = test: DNA damage index, DNA damage in human MDA-MB-435 cells to DNA damage in human HL60 cells with FPG/ENDO3 DNA repair enzymes in presence of […]; format: functional; method in brief: as §4
HCT-8 [33] = test: DNA damage index, DNA damage in human HCT8 cells to DNA damage in human HL60 cells with FPG/ENDO3 DNA repair enzymes; format: functional; method in brief: as §4
HL-60 [34] = test: DNA damage index, DNA damage in human HL60 cells to DNA damage in human HL60 cells with FPG/ENDO3 DNA repair enzymes in presence of […]; format: functional; method in brief: as §4
HCT-8 [35] = test: DNA damage index, DNA damage in human HCT8 cells to DNA damage in human HL60 cells with FPG/ENDO3 DNA repair enzymes in presence of […]; format: functional; method in brief: as §4
SF-295 [36] = test: DNA damage index, DNA damage in human SF295 cells to DNA damage in human HL60 cells with FPG/ENDO3 DNA repair enzymes; format: functional; method in brief: as §4

Compound | Activity (MDA-MB-435 [2]) | IC50 (PBMC) [µM] | Activity (HL-60 [7]) | Activity (SF-295 [10]) | Activity (HL-60 [13]) | Activity (SF-295 [16]) | Activity (HCT-8 [18]) | Activity (HCT-8 [20]) | Activity (MDA-MB-435 [22]) | Ratio (HL-60 [29]) | Ratio (SF-295 [30]) | Ratio (MDA-MB-435 [31]) | Ratio (MDA-MB-435 [32]) | Ratio (HCT-8 [33]) | Ratio (HL-60 [34]) | Ratio (HCT-8 [35]) | Ratio (SF-295 [36]) | other results
CC1(C)OC2=C(C(=O)C(=O)c3ccccc32)[C@H](n2cc(-c3ccc(F)cc3)nn2)[C@H]1Br | Active | 3.37 | Active | Active | inactive | inactive | Active | inactive | inactive | – | – | – | – | – | – | – | – | Activity (HCT-8 [1]): inactive; IC50 (HCT-8 [3]): 2.26 µM; IC50 (MDA-MB-435 [4]): 1.2 µM; Activity (SF-295 [5]): inactive; Activity (MDA-MB-435 [6]): inactive; Activity (MDA-MB-435 [8]): Active; Activity (SF-295 [9]): inactive; Activity (HCT-8 [11]): Active; Activity (MDA-MB-435 [12]): inactive; Activity (SF-295 [14]): Active; Activity (HL-60 [15]): Active; Activity (HCT-8 [17]): inactive; Activity (HL-60 [19]): inactive; Activity (SF-295 [21]): Active; Activity (HL-60 [23]): Active; Activity (HCT-8 [24]): Active; IC50 (SF-295 [25]): 1.76 µM; Activity (MDA-MB-435 [26]): Active; Activity (HL-60 [27]): inactive; IC50 (HL-60 [28]): 1.2 µM
CC1(C)CCC2=C(O1)c1ccccc1C(=O)C2=O [LAPACHONE] | Active | > 20.6 | Active | Active | inactive | inactive | Active | inactive | inactive | 61.36 | 8.72 | 83.17 | 5.16 | 72.41 | 8.33 | 11.41 | 58.75 | –
CC1(C)CC2=C(O1)c1ccccc1C(=O)C2=O [NOR-BETA-LAPACHONE] | Active | > 21.9 | Active | Active | inactive | inactive | Active | inactive | inactive | 67.19 | 9.18 | 78.52 | 7.49 | 63.25 | 12.36 | 10.48 | 63.81 | –
